Compound activity as filed in PubChem BioAssay.
ROMK mod – human ROMK K+ channel modulation, primary screen. P48048. Tet-inducible ROMK, thallium flux fluorescence; actives lie on both sides. B-score at 10 µM. hit rate 2% among 130,000. AID 1918;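 active = signal ratio slope over the read window, or its plate-corrected B-score, at least 3 SD from the plate mean, either direction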;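 note: B-score of the F/F0 ratio slope over 7 to 12 s after thallium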
Target sequence (P48048 whole entry, looked up): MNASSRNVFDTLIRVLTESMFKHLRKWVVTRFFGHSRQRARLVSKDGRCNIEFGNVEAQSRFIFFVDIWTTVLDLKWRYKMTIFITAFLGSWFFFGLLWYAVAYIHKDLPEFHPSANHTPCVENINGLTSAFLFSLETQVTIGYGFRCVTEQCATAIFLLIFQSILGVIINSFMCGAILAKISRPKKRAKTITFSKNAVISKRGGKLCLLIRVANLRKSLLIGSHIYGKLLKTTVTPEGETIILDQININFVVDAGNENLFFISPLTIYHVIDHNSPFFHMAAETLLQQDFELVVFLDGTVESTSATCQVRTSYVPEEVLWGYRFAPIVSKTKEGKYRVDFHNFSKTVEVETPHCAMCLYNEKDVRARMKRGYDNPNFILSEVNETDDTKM
WT yeast gro inh – growth inhibition of WT yeast, mitochondrial fusion screen; mitochondrial fusion phenotypic screen, WT strain; inhibition, % at 10 µM; hit rate 2.1% among 190,000; in the data active = inhibition above about 58%; tested in S. cerevisiae
RBBP9 inhibitor – human RBBP9 hydrolase inhibition. hit rate 0.2% among 220,000. inhibition, % at 7.94 µM. O75884. recombinant RBBP9, FP-Rh probe fluorescence polarization;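 active = inhibition above the campaign mean of all tested compounds plus 3 SD, cut at about 14% in these data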;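 note: plate controls were DMSO wells with RBBP9 for no effect and wells lacking RBBP9 protein for full effect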
Target sequence (O75884 whole entry, looked up): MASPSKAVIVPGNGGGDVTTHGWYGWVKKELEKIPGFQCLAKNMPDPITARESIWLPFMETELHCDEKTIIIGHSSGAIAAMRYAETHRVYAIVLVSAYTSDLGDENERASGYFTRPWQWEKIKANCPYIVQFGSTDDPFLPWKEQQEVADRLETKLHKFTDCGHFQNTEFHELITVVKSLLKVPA
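System: RBBP9 protein / Buffer or medium: Tris/NaCl buffer pH 8.0 with 0.1% Pluronic / Probe or stimulus: Serine-hydrolase probe FP-Rh, 375 nM pre-mixing / Dosing: 7.94 µM single dose, 0.794% DMSO / Times: enzyme-compound preincubation 30 min, then probe labeling 45 min, 25 °C / Technique: fluorescence polarization (mP), excitation 525 nm, emission 598 nm / Replication: singlicate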
NCF1 inh – p47phox (human) inhibition. inhibition, % at 24.7 µM. p47phox/p22phox peptide binding, fluorescence polarization, 2 h. hit rate 0.53% among 220,000;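 active = inhibition above about 30%, limit read from the data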;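 note: 0% = p47phox with labelled peptide and 100% = labelled peptide alone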
14-3-3 Bad PPI – disrupts binding of bovine 14-3-3 zeta to phospho-Bad peptide; P63103; inhibition, % at 21.7 µM; TR-FRET 14-3-3zeta/Dy647-pBad peptide displacement, 1 h; hit rate 0.71% among 220,000; AID 781;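 active = inhibition above about 70%, limit read from the data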;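 note: 0% = full 14-3-3 plus peptide FRET controls and 100% = background without 14-3-3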
Cl transport mod – KCC2 (human) Cl- transport modulation; Q9H2X9; KCC2 cells, thallium flux FluoZin-2 fluorescence; B-score of Tl+ flux slope (higher = more flux/activation; lower = inhibition) at 10 µM; hit rate 2.2% among 190,000;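 active = thallium flux slope and its plate-corrected score both differing from the plate sample mean at a set confidence after two filtering rounds, in either direction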;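 note: slope of fluorescence scaled to starting intensity during 10 to 20 s after thallium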
KCC2 sec1 – KCC2 (human) modulation, secondary assay. normalised thallium flux (F/F0 slope) at 10 µM. shares compounds with Cl transport mod. HEK293-KCC2, thallium flux, FluoZin2 fluorescence; active compounds read high. hit rate 15% among 3,700;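 active = thallium flux slope above the same plate's solvent-only control mean plus 3 SD; inconclusive = the two replicate wells disagree; inactive = no significant difference from solvent-only control wells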
KCC2 bumet counter – bumetanide-insensitive thallium flux in KCC2 cells with ouabain, counter-screen. shares compounds with Cl transport mod. HEK293-KCC2 + bumetanide/ouabain, thallium flux FluoZin2; active compounds read high. normalized thallium flux at 10 µM. hit rate 49% among 3,700. AID 1714;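 active = thallium entry rate above the same plate's blocked-transporter control wells by more than 3 SD; inconclusive = the two repeat wells disagree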;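 note: raw slope of fluorescence over initial fluorescence between 10 and 20 s after thallium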
KCC2 sec2 – confirmation of human KCC2 transport modulators | shares compounds with Cl transport mod | HEK293-KCC2, thallium flux FluoZin2 fluorescence; actives lie on both sides; F/F0 rise rate, 10–20 s post-thallium | normalized thallium flux at 10 µM | hit rate 23% among 3,700;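 active = thallium flux slope more than 3 SD above or below the plate's solvent-only control mean, mostly below; inconclusive = the two repeat wells disagreed; inactive = no significant shift from solvent-only controls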;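 note: raw slope with 0.1% DMSO as baseline and bumetanide as block control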
HEK counter1 – counter-screen for KCC2 modulators: effect in parental HEK293 cells. hit rate 46% among 3,700. thallium flux FluoZin2, ouabain; baseline-ratio fluorescence slope, 10–20 s after thallium. shares compounds with Cl transport mod. AID 1716. thallium flux rate (normalised fluorescence) at 10 µM;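 active = thallium flux rate significantly above the same plate's solvent-only control wells, beyond their mean plus 3 SD; inconclusive = the two replicate wells gave conflicting results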
KCC2 ouabain – confirmation of human KCC2 modulators with ouabain; hit rate 48% among 3,700; HEK293-KCC2, thallium flux FluoZin2 fluorescence; bidirectional: low = inhibitor, high = activator; raw Tl+ flux slope (below DMSO = inhibition, above = activation) at 10 µM; shares compounds with Cl transport mod;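 active = thallium flux slope beyond 3 SD from same-plate DMSO control mean in most replicates, usually higher, sometimes lower; inconclusive = repeat tests gave conflicting results; inactive = no significant difference from controls in most replicates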;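 note: slope of initial-normalized fluorescence between seconds 10 and 20 after thallium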
HEK293 Tl flux2 – parental HEK flux effect, counter-screen 2 | hit rate 33% among 3,700 | HEK293 parental, thallium flux FluoZin-2 fluorescence slope | thallium flux slope at 10 µM | shares compounds with Cl transport mod | AID 1718;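 active = thallium flux slope above the same plate's solvent-control mean plus 3 SD in both duplicate wells; inconclusive = duplicate wells that disagreed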;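 note: run without ouabain in cells lacking the KCC2 cotransporter; slope of fluorescence scaled to its starting value between 10 and 20 s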
* hit, by the source's call. Rows were chosen to be rich in hits. Some 5.8% of all compounds tested hit in one or more screens of this group.

For COc1ccc(C(=O)C2CCCN(Cc3c[nH]c4ccccc34)C2)c(OC)c1 (stereo not drawn) the results were ROMK mod -1.5, WT yeast gro inh 5, RBBP9 inhibitor -7, NCF1 inh -6, 14-3-3 Bad PPI -15 and Cl transport mod 0.27.
`CCOC(=O)C1=C(CN2CCCCC2)NC(=O)NC1c1cc(C)ccc1C` (stereo not drawn) gave WT yeast gro inh 14, RBBP9 inhibitor -8, NCF1 inh -7, 14-3-3 Bad PPI 4, KCC2 sec1 0.0056, KCC2 bumet counter 0.0043, KCC2 sec2 0.031, HEK counter1 0.0073, KCC2 ouabain 0.019 and HEK293 Tl flux2 0.01.
Screening CC1CCCC(NC(=O)CCC(=O)c2ccc(F)cc2)C1C (stereo not drawn) returned RBBP9 inhibitor -9, NCF1 inh -27, 14-3-3 Bad PPI 1, Cl transport mod -4*, KCC2 sec1 0.0064, KCC2 bumet counter 0.0053, KCC2 sec2 0.03, HEK counter1 0.007, KCC2 ouabain 0.018 and HEK293 Tl flux2 0.0096.
For Cc1nnc(-c2cnn(C)c2N)n1CCCN1CCOCC1 the results were ROMK mod -0.22, WT yeast gro inh -16, RBBP9 inhibitor -6, NCF1 inh -6, 14-3-3 Bad PPI -5 and Cl transport mod 0.32.
For c1ccc2sc(NC3=NCN(CC4CCCO4)CN3)nc2c1 (stereo not drawn) the results were ROMK mod 0.1, WT yeast gro inh -9, RBBP9 inhibitor 2, NCF1 inh -6, 14-3-3 Bad PPI -5 and Cl transport mod -0.79.
For O=C(OC(C(=O)NC1CCCC1)c1ccncc1)C1=Cc2ccccc2OC1 (stereo not drawn) the results were WT yeast gro inh 8, RBBP9 inhibitor -3, NCF1 inh -1, 14-3-3 Bad PPI -6, Cl transport mod -4.3*, KCC2 sec1 0.0078, KCC2 bumet counter 0.007, KCC2 sec2 0.03, HEK counter1 0.0063, KCC2 ouabain 0.016* and HEK293 Tl flux2 0.01.
`CC(=O)c1sc(-c2ccc(F)cc2)cc1NS(=O)(=O)c1ccc(C)cc1` gave RBBP9 inhibitor -5, NCF1 inh -5, 14-3-3 Bad PPI 4, Cl transport mod 10*, KCC2 sec1 0.011, KCC2 bumet counter 0.0064, KCC2 sec2 0.036, HEK counter1 0.0077, KCC2 ouabain 0.023 and HEK293 Tl flux2 0.01.
Screening CC(=O)OCCCNc1cc(SCc2ccco2)c2nonc2c1[N+](=O)[O-] returned WT yeast gro inh 5, RBBP9 inhibitor 1, NCF1 inh -4, 14-3-3 Bad PPI 5 and Cl transport mod 0.029.
`Cc1ccc(/C=N/NC(=O)c2cccc([N+](=O)[O-])c2)o1` gave ROMK mod 1.1, WT yeast gro inh 5, RBBP9 inhibitor -13, NCF1 inh 1, 14-3-3 Bad PPI 9, Cl transport mod 5.5*, KCC2 sec1 0.01, KCC2 bumet counter 0.011*, KCC2 sec2 0.033, HEK counter1 0.012*, KCC2 ouabain 0.023 and HEK293 Tl flux2 0.011.
`Cc1sc(-n2c(C)cc(/C=C3\SC(=S)NC3=O)c2C)c(C#N)c1C` gave ROMK mod 2, WT yeast gro inh 77*, RBBP9 inhibitor -2, NCF1 inh -131, 14-3-3 Bad PPI 2, Cl transport mod 9*, KCC2 sec1 0.0063, KCC2 bumet counter 0.016*, KCC2 sec2 0.031, HEK counter1 0.016*, KCC2 ouabain inconclusive and HEK293 Tl flux2 inconclusive.
Screening COc1ccc(C(=O)NC(=S)Nc2ccc(CN3CCOCC3)cc2)cc1OC returned RBBP9 inhibitor 0, NCF1 inh -19, 14-3-3 Bad PPI 3 and Cl transport mod 0.41.
`Cn1c(-c2sc3cc(C(F)(F)F)cnc3c2-c2cccs2)n[nH]c1=S` gave ROMK mod 0.16, WT yeast gro inh 65*, RBBP9 inhibitor -15, NCF1 inh -3, 14-3-3 Bad PPI -11, Cl transport mod 10*, KCC2 sec1 0.009, KCC2 bumet counter 0.015*, KCC2 sec2 0.031, HEK counter1 0.0099*, KCC2 ouabain inconclusive and HEK293 Tl flux2 0.01.
For Cc1cccc(C(=O)Nc2nnc(-c3ccco3)o2)c1 the results were WT yeast gro inh 43, RBBP9 inhibitor -6, NCF1 inh -12, 14-3-3 Bad PPI -1 and Cl transport mod 4.7.
`CC(C)c1nc2sc3c(=O)[nH]c(=S)[nH]c3c2c2c1CCC2` gave WT yeast gro inh 6, RBBP9 inhibitor -4, NCF1 inh -13, 14-3-3 Bad PPI 7, Cl transport mod -7.9*, KCC2 sec1 0.016, KCC2 bumet counter 0.0063*, KCC2 sec2 inconclusive, HEK counter1 0.0051*, KCC2 ouabain 0.0094* and HEK293 Tl flux2 inconclusive.
For C=CCn1c(COc2cccc(C)c2)nnc1SCn1nnc2ccccc2c1=O the results were ROMK mod -1.5, WT yeast gro inh -2, RBBP9 inhibitor 1, NCF1 inh -6, 14-3-3 Bad PPI 6 and Cl transport mod -0.57.
Cc1cc(N)n2ncc(-c3ccccc3)c2n1 was read as ROMK mod 0.043, WT yeast gro inh 11, RBBP9 inhibitor 1, NCF1 inh -15, 14-3-3 Bad PPI 1 and Cl transport mod -0.19.
CCOC(=O)c1ccc(NC(=S)N2CCSC2c2ccc(OC)cc2)cc1 (stereo not drawn) was read as ROMK mod 0.25, WT yeast gro inh 11, RBBP9 inhibitor -12, NCF1 inh -15, 14-3-3 Bad PPI -1 and Cl transport mod 1.5.
O=C(O)CSc1nnnn1-c1ccccc1 was read as ROMK mod -0.53, WT yeast gro inh -35, RBBP9 inhibitor -7, NCF1 inh -4, 14-3-3 Bad PPI 20 and Cl transport mod -0.64.
